Reference: PubChem BioAssay AID588747 (Vanderbilt Specialized Chemistry Center, 2011)
A number with no mark means an inactive call.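 The calls were made as follows: active = a dose-dependent rise in calcium signal, with potency and percent of maximal acetylcholine response fitted; inactive = the rest.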

target: Muscarinic acetylcholine receptor M5 (Homo sapiens) (UniProt P08912); experiment: M5 positive allosteric modulation, counter-screen, dose response, counter-screen for M4 PAM project, human, CHO cells, calcium fluorescence (AID 588747); details: CHO hM5, calcium Fluo-4 fluorescence, ACh EC20 potentiation; series mostly up to 30 µM; percent ACh max response: at the top concentration
Sequence (P08912 whole entry, looked up): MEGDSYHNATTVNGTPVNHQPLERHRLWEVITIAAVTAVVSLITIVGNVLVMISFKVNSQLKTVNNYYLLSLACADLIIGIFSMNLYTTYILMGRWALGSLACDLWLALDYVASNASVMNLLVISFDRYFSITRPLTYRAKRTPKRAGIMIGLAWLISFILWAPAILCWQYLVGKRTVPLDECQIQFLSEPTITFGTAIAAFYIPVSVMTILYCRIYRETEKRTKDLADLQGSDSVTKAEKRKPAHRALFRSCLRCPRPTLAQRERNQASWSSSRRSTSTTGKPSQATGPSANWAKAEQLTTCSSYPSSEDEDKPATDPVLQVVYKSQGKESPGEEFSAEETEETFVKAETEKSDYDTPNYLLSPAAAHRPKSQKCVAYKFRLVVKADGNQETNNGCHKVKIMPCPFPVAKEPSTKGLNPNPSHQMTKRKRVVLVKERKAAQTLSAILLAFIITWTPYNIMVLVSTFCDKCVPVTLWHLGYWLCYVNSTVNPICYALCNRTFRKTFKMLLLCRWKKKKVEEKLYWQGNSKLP
Summary of the method: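 Assay system: CHO cells expressing human muscarinic M5 receptor / Medium: HEPES-buffered HBSS, 2.5 mM probenecid / Reagent: acetylcholine at EC20, then acetylcholine at EC80 / Schedule: compound pre-incubation 144 s, EC80 ACh 86 s after EC20, 37 °C / Technique: calcium fluorescence with Fluo-4 AM dye / Controls: 1 mM acetylcholine as maximal response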

| Structure (SMILES) | percent ACh max response |
| --- | --- |
| Cc1nc2sc(C(=O)NCc3nccs3)c(N)c2c(C)c1Cl | 18.3 |
| Cc1nc2sc(C(=O)NCc3ccncn3)c(N)c2c(C)c1Cl | 15.2 |
| Cc1nc2sc(C(=O)NCc3cccc(F)c3F)c(N)c2c(C)c1Cl | 16.2 |
| Cc1nc2sc(C(=O)NCCc3ccncc3)c(N)c2c(C)c1Cl | 19.3 |
| Cc1nc2sc(C(=O)NC3CC3)c(N)c2c(C)c1Cl | 17.9 |
